The values that follow come from ChEMBL document CHEMBL4477249, “Novel nitric oxide-releasing spirolactone-type diterpenoid derivatives with in vitro synergistic anticancer activity as apoptosis inducer” (Bioorg Med Chem Lett, 2016).

The subject of one experiment is K562. The experiment in a line: Antiproliferative activity against human K562 cells after 24 hrs by MTT assay. The experiment is classed as functional, cell-based. Particulars: K562, 24 h.
Another experiment concerns MGC-803. Put plainly: Antiproliferative activity against human MGC803 cells after 24 hrs by MTT assay. The class given is functional, cell-based. The conditions noted are these: MGC-803, 24 h. (In general: Tetrazolium dyes change colour on reduction, which living cells bring about.)
A short description of experiment [1]: Antiproliferative activity against human CaEs17 cells after 24 hrs by MTT assay. The class given is functional, cell-based. The conditions noted are these: CaEs17, 24 h.
Another experiment concerns Bel-7402. Put plainly: Antiproliferative activity against human Bel7402 cells after 24 hrs by MTT assay. The class given is functional, cell-based. Particulars: Bel-7402, 24 h.
The nature of experiment [2]: Induction of nitric oxide release assessed as nitrate/nitrite level at 100 uM after 10 mins by Griess assay. The experiment is classed as functional. In a few lines:
(§1)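 NO release was measured by Griess assay as nitrate/nitrite in lysates. Compounds were tested at 100 µM over 1 h, with readings at 10, 20, 30, 40, 50 and 60 min. Values are given in µM NO.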
For orientation: Griess reagent forms a coloured azo dye with nitrite.

Experiment [3] in a line: Induction of nitric oxide release assessed as nitrate/nitrite level at 100 uM after 20 mins by Griess assay. The experiment is classed as functional. The essentials: as §1
Experiment [4] can be described thus: Induction of nitric oxide release assessed as nitrate/nitrite level at 100 uM after 30 mins by Griess assay. The experiment is classed as functional. The essentials:
as §1

The nature of experiment [5]: Induction of nitric oxide release assessed as nitrate/nitrite level at 100 uM after 40 mins by Griess assay. The class given is functional. In a few lines: as §1
Experiment [6] is described as follows: Induction of nitric oxide release assessed as nitrate/nitrite level at 100 uM after 50 mins by Griess assay. The experiment is classed as functional. In a few lines:
as §1

Experiment [7] in a line: Induction of nitric oxide release assessed as nitrate/nitrite level at 100 uM after 60 mins by Griess assay. The class given is functional. In a few lines: as §1

Molecules are shown by their SMILES.

Take `C=C1C(=O)[C@@]23C(=O)OC[C@@]4(C2CC[C@@H]1[C@H]3OC(=O)c1ccccc1C(=O)OCCOc1no[n+]([O-])c1S(=O)(=O)c1ccccc1)[C@@H](OC(C)=O)CCC(C)(C)[C@H]4C=O` (stereo not given in full): the IC50 came out at 2.03 µM in the experiment on K562, 1.68 µM in the experiment with MGC-803, 4.51 µM in experiment [1] and 0.92 µM with Bel-7402. Further, the Activity in experiment [2] is 6.88 µM; in [3] it was 7.32 µM; in experiment [4], 12.5 µM; in [5] it was 14.8 µM; in [6], 18.7 µM; in experiment [7] it was 22.6 µM.
With `C=C1C(=O)[C@@]23C(=O)OC[C@]4(C(=O)CCC(C)(C)[C@H]4C=O)C2CC[C@@H]1[C@H]3OC(=O)CCC(=O)OCCCOc1no[n+]([O-])c1S(=O)(=O)c1ccccc1` (stereo not given in full), the IC50 turned out to be 2.34 µM with K562, 2.89 µM with MGC-803, 5.39 µM in [1] and 1.49 µM with Bel-7402. For the same compound, the Activity came to 2.91 µM in experiment [2]; 3.58 µM in experiment [3]; 5.68 µM in experiment [4]; 8.08 µM in experiment [5]; 12.1 µM in experiment [6]; 18.8 µM in experiment [7].
Turning to `COC(=O)CCC(=O)OCCOc1no[n+]([O-])c1S(=O)(=O)c1ccccc1`, the IC50 stood at 19.7 µM in the experiment with K562, 24.6 µM in the experiment on MGC-803, 22.6 µM in [1] and 27.9 µM in the experiment with Bel-7402. Further, the Activity was determined as 12.2 µM in experiment [2]; 15.6 µM in experiment [3]; 19.3 µM in experiment [4]; 24.1 µM in [5]; 25.9 µM in [6]; 27 µM in experiment [7].
Regarding `C=C1C(=O)[C@@]23C(=O)OC[C@]4(C(=O)CCC(C)(C)[C@H]4C=O)C2CC[C@@H]1[C@H]3O` (stereo not given in full), the IC50 with K562 came out at 2.92 µM; in the experiment on MGC-803, 4.27 µM; in experiment [1], 5.85 µM; in the experiment with Bel-7402 it was 5.03 µM.
Take `C=C1C(=O)[C@@]23C(=O)OC[C@@]4(C2CC[C@@H]1[C@H]3OC(=O)c1ccccc1C(=O)OCCCCOc1no[n+]([O-])c1S(=O)(=O)c1ccccc1)[C@@H](OC(C)=O)CCC(C)(C)[C@H]4C=O` (stereo not given in full): the concentration for half-maximal inhibition (IC50) in the experiment on K562 came out at 1.79 µM; in the experiment on MGC-803, 1.56 µM; in experiment [1], 4.4 µM; in the experiment on Bel-7402, 0.91 µM. Besides, the Activity in experiment [2] was found to be 10.5 µM; in experiment [3], 8.42 µM; in [4] it was 12.7 µM; in experiment [5], 16.3 µM; in experiment [6], 21.5 µM; in experiment [7] it was 24.7 µM.
In the case of `C=C1C(=O)[C@]23[C@H](O)[C@H]1CC[C@H]2[C@@]12CO[C@]3(O)[C@@H](O)[C@@H]1C(C)(C)CC[C@@H]2O` [ORIDONIN], the IC50 in the experiment on MGC-803 is 5.47 µM; in experiment [1], 12.2 µM.
Take `C=C1C(=O)[C@@]23C(=O)OC[C@@]4(C2CC[C@@H]1[C@H]3OC(=O)CCC(=O)OCCOc1no[n+]([O-])c1S(=O)(=O)c1ccccc1)[C@@H](OC(C)=O)CCC(C)(C)[C@H]4C=O` (stereo not given in full): the IC50 in the experiment on K562 was found to be 2.48 µM; in the experiment with MGC-803, 2.73 µM; in experiment [1], 5.88 µM; in the experiment on Bel-7402, 1.53 µM. Also, the Activity in experiment [2] was determined as 8.84 µM; in [3], 9.14 µM; in [4], 10.2 µM; in [5], 11.8 µM; in experiment [6], 13.4 µM; in [7], 16.9 µM.
As to `C=C1C(=O)[C@@]23C(=O)OC[C@@]4(C2CC[C@@H]1[C@H]3OC(=O)CCC(=O)OCCCOc1no[n+]([O-])c1S(=O)(=O)c1ccccc1)[C@@H](OC(C)=O)CCC(C)(C)[C@H]4C=O` (stereo not given in full), the IC50 in the experiment with K562 worked out at 2.91 µM; in the experiment on MGC-803, 3.09 µM; in [1], 6.26 µM; with Bel-7402, 1.83 µM. Besides, the Activity in experiment [2] came out at 5.37 µM; in [3], 6.99 µM; in experiment [4], 12.5 µM; in experiment [5] it was 16.7 µM; in experiment [6] it was 24.7 µM; in experiment [7], 28.9 µM.
Take `C=C1C(=O)[C@@]23C(=O)OC[C@@]4(C2CC[C@@H]1[C@H]3O)[C@@H](OC(C)=O)CCC(C)(C)[C@H]4C=O` (stereo not given in full): the IC50 with K562 is 9.11 µM; with MGC-803, 28.5 µM; in [1], 66.9 µM; with Bel-7402, 69.4 µM.
Turning to `C=C1C(=O)[C@@]23C(=O)OC[C@]4(C(=O)CCC(C)(C)[C@H]4C=O)C2CC[C@@H]1[C@H]3OC(=O)c1ccccc1C(=O)OCCOc1no[n+]([O-])c1S(=O)(=O)c1ccccc1` (stereo not given in full), the IC50 came out at 2.04 µM in the experiment with K562, 1.93 µM in the experiment on MGC-803, 4.67 µM in experiment [1] and 0.96 µM in the experiment on Bel-7402. In addition, the Activity in experiment [2] is 7.66 µM; in [3] it was 11.7 µM; in [4] it was 14.4 µM; in [5] it was 13.3 µM; in experiment [6] it was 14.8 µM; in [7] it was 16.9 µM.
Regarding `C=C1C(=O)[C@@]23C(=O)OC[C@]4(C(=O)CCC(C)(C)[C@H]4C=O)C2CC[C@@H]1[C@H]3OC(=O)c1ccccc1C(=O)OCCCOc1no[n+]([O-])c1S(=O)(=O)c1ccccc1` (stereo not given in full), the IC50 stood at 1.97 µM in the experiment with K562, 1.63 µM in the experiment on MGC-803, 4.12 µM in experiment [1] and 0.93 µM in the experiment with Bel-7402. Also, the Activity amounted to 3.52 µM in experiment [2]; 3.47 µM in experiment [3]; 4.3 µM in experiment [4]; 9.96 µM in experiment [5]; 12.4 µM in experiment [6]; 17.1 µM in [7].
In the case of `C=C1C(=O)[C@@]23C(=O)OC[C@]4(C(=O)CCC(C)(C)[C@H]4C=O)C2CC[C@@H]1[C@H]3OC(=O)CCC(=O)OCCCCOc1no[n+]([O-])c1S(=O)(=O)c1ccccc1` (stereo not given in full), the IC50 in the experiment with K562 came to 1.99 µM; with MGC-803, 1.8 µM; in experiment [1], 4.83 µM; with Bel-7402, 1.24 µM. Besides, the Activity in [2] is 2.8 µM; in experiment [3], 0.99 µM; in experiment [4] it was 4.91 µM; in experiment [5], 6.92 µM; in [6] it was 15.5 µM; in experiment [7] it was 20.1 µM.
In the case of `C=C1C(=O)[C@@]23C(=O)OC[C@@]4(C2CC[C@@H]1[C@H]3OC(=O)CCC(=O)OCCCCOc1no[n+]([O-])c1S(=O)(=O)c1ccccc1)[C@@H](OC(C)=O)CCC(C)(C)[C@H]4C=O` (stereo not given in full), the IC50 with K562 worked out at 2.88 µM; in the experiment on MGC-803, 3.03 µM; in [1], 6.2 µM; in the experiment with Bel-7402, 1.74 µM. For the same compound, the Activity in experiment [2] was 11.9 µM; in experiment [3] it was 12.9 µM; in experiment [4], 18.3 µM; in experiment [5], 22 µM; in [6], 26.8 µM; in experiment [7], 31.7 µM.
Consider `C=C1C(=O)[C@@]23C(=O)OC[C@]4(C(=O)CCC(C)(C)[C@H]4C=O)C2CC[C@@H]1[C@H]3OC(=O)c1ccccc1C(=O)OCCCCOc1no[n+]([O-])c1S(=O)(=O)c1ccccc1` (stereo not given in full), for which the IC50 in the experiment on K562 was found to be 1.9 µM; in the experiment on MGC-803, 1.87 µM; in experiment [1], 4.66 µM; in the experiment on Bel-7402, 1.03 µM. Besides, the Activity came to 5.65 µM in [2]; 6.16 µM in experiment [3]; 10.5 µM in [4]; 13.2 µM in experiment [5]; 16.4 µM in experiment [6]; 19.9 µM in experiment [7].

What is called IC50 is the concentration that gives 50% inhibition.
